Screening data as filed in PubChem.
HTRA1 inhibitor: inhibitors of human serine peptidase HTRA1; recombinant HTRA1, FP-rhodamine activity-based probe, fluorescence polarization; Q92743; inhibition, % at 5.96 µM; actives 0.5% (n = 340,000); in the data active = inhibition above about 36%
Target sequence (Q92743 whole entry, looked up): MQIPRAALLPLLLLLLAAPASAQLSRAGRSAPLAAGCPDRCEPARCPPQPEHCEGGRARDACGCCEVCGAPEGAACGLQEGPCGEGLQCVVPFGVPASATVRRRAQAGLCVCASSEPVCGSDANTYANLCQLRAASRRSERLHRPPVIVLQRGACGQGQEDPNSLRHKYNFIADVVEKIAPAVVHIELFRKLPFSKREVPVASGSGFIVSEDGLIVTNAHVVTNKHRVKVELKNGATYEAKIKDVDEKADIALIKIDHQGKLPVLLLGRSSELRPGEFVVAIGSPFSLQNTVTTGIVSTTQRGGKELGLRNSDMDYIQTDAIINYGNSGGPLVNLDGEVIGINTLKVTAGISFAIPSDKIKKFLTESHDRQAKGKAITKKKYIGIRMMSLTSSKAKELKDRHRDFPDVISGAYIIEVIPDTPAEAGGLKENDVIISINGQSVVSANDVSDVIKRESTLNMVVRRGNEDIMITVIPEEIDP
PRMT1 FP inh: inhibitors of human PRMT1 | AID 652257 | Q99873 | actives 1.3% (n = 370,000) | recombinant PRMT1, activity-based probe fluorescence polarization | inhibition, % at 2.79 µM;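 active = inhibition above about 21% made by adding two undisclosed values, limit read from the data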
TCR-CD3 inh: blocks the human TCR-CD3 interaction | actives 0.37% (n = 360,000) | inhibition, % at 9.4 µM | TAMRA-labeled TCR probe fluorescence, biochemical; in the data active = inhibition above about 19%;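 note: recombinant mutant TCR 2C K166C tagged with TAMRA read by polarization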
mABHD4 FP: ABHD4 (mouse) inhibition, primary FP screen; purified mABHD4, FP-Rh probe fluorescence polarization; inhibition, % at 8.92 µM; actives 0.54% (n = 370,000); AID 720543;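 active = inhibition exceeding the mean over every tested compound plus 3 SD, cut at about 30% in these data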
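Test system: mABHD4 protein | Buffer or medium: HEPES pH 7.0 buffer, 150 mM NaCl, 0.01% Pluronic F-127 | Probe or stimulus: FP-Rh fluorescent activity-based probe, added after compound pre-incubation | Timing: Pre-incubation 45 min, probe exposure 60 min, at 25 °C | Technique: Fluorescence polarization, excitation 525 nm, emission 598 nm, BODIPY TMR filters | Repeats: Single well per compound (singlicate)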
SIAE primary: human SIAE inhibition, primary screen; SIAE FP-Rh probe binding, fluorescence polarization; inhibition, % at 9.66 µM; actives 0.69% (n = 370,000);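 active = inhibition above a cutoff: mean of compounds within the control limits plus 3 SD of those, cut at about 17% in these data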
Each line names hits and unclear results; the compound was inactive in the other large screens; ! = a repeat was not active. An excerpt weighted towards active compounds, which were near 2.6% of everything screened.

COc1ccccc1C1NC=C([N+](=O)[O-])C=C1[N+](=O)[O-] (stereo not given)	PRMT1 FP inh 24.3
Cc1ccc2c(c1)sc[n+]2Cc1ccccc1	PRMT1 FP inh 64
CCOc1cc(CNc2ccc(O)cc2)ccc1OCc1ccc(Cl)cc1Cl	HTRA1 inhibitor 62 (no result: PRMT1 FP inh, TCR-CD3 inh, mABHD4 FP, SIAE primary)
COc1ccccc1CNc1nc(NCc2ccccc2)nc2ccsc12	none (no result: HTRA1 inhibitor)
N#Cc1c(N)n[nH]c1-c1cc2c([nH]1)CCCC2	none
N#Cc1ccc(C(=O)NCC2CCN(C(=O)C(=O)c3cccs3)CC2)cc1	none (no result: HTRA1 inhibitor)
Cc1cc(C)nc(SCC(=O)Nc2ccccc2[N+](=O)[O-])n1	none
COC(=O)[C@]12C[C@H](CC(=O)NCc3ccccc3)C(=O)N(CCc3ccc(OC)c(OC)c3)C1=C[C@H](COCc1ccccc1)O[C@@H]2C	none (no result: HTRA1 inhibitor, TCR-CD3 inh)
O=C(O)CN1C(=O)/C(=C\c2cc(Br)ccc2OCc2ccc([N+](=O)[O-])cc2)SC1=S	PRMT1 FP inh 24
CN1C(=O)C[C@@](C#N)(C(=O)NCc2ccccc2)[C@H]1c1ccccc1	none (no result: HTRA1 inhibitor, TCR-CD3 inh)
COC(=O)c1cc2c(c3c4ccccc4n(S(=O)(=O)c4cccc(C)c4)c13)C(=O)N(Cc1ccc(N(C)C)cc1)C2	PRMT1 FP inh 22.2 (no result: HTRA1 inhibitor)
Cc1cc(/C=C2\SC(=S)NC2=O)c(C)n1C	PRMT1 FP inh 23
CCC(CC)C1C(C#N)=C(N)Oc2cc(C)oc(=O)c21 (stereo not given)	none
CCOC(=O)N1CCN(C(=O)C[C@H]2C[C@@]3(C(=O)OC)C(=C[C@H](C(C)(C)C)O[C@@H]3C)N(Cc3cccc4ccccc34)C2=O)CC1	none (no result: HTRA1 inhibitor, TCR-CD3 inh)
C[C@@H]1ON(C)[C@H]2C[C@H]3c4[nH]c5c(-c6ccc7c(c6)OCO7)cccc5c4CCN3C(=O)[C@@H]12	none (no result: HTRA1 inhibitor)
CCCCN(Cc1cc2cc(OC)ccc2[nH]c1=O)C(=O)c1ccco1	PRMT1 FP inh 24.4
O=c1c(Br)ccc(Br)cc1Br	PRMT1 FP inh 61.6
C=C1C(=O)[C@]23C[C@H]1CCC2[C@@]1(C)C(C[C@@H]3O)[C@](C)(C(=O)OC)CC[C@@H]1O (stereo not given in full)	none (no result: HTRA1 inhibitor)
Clc1ccccc1-c1nn2c(-c3cc(-c4ccccc4)n[nH]3)nnc2s1	none (no result: HTRA1 inhibitor, TCR-CD3 inh)
CCCC[C@H]1C2CC(OC(=O)NCCCC(=O)OCC)C(C2)[C@H]2CCCCN21 (stereo not given in full)	none (no result: HTRA1 inhibitor, TCR-CD3 inh)
Cc1nc2ccc(S(=O)(=O)NCC(=O)NCc3ccccc3C)cc2s1	none (no result: HTRA1 inhibitor, TCR-CD3 inh)
CC(=O)c1cccc(CN2CCCC(C(=O)Nc3cccc(-n4cccn4)c3)C2)c1 (stereo not given)	PRMT1 FP inh 22
O=C(CCc1ccccc1-c1ccccc1CCNC(=O)c1cccc(F)c1)NCc1ccccc1	none (no result: HTRA1 inhibitor, TCR-CD3 inh)
C=CSc1sc(Cl)c(N2CCOCC2)c1[N+](=O)[O-]	none
CC(C)n1c(SCCCc2ccccc2)nc2c1c(=O)[nH]c(=O)n2C	PRMT1 FP inh 22
O=C(CCCN1C(=O)/C(=C/c2ccccc2Cl)SC1=S)NCCCN1CCOCC1	PRMT1 FP inh 24
O=C(CSc1ccc2c(c1)OCCO2)Nc1ncccc1O	PRMT1 FP inh 24
CSc1cc(-c2ccco2)oc1C(=O)c1ccco1	PRMT1 FP inh 25
O=C(NC(=S)Nc1ccc(F)c([N+](=O)[O-])c1)c1ccccc1F	PRMT1 FP inh 33
Cc1ccc(Cl)cc1NC1=C/C(=N\S(=O)(=O)c2cccs2)c2ccccc2C1=O	HTRA1 inhibitor 40.1!
CC(C)CC(C(=O)Nc1oc(-c2ccco2)c(-c2ccco2)c1C#N)N1C(=O)c2ccccc2C1=O (stereo not given)	PRMT1 FP inh 24.7
CCC(Sc1nc(C)cc(C)n1)C(=O)NC1=NN=C(c2ccc(C)cc2)CS1 (stereo not given)	PRMT1 FP inh 49.1
Cc1cc(N2CCOc3ccccc32)nc2ccccc12	none (no result: HTRA1 inhibitor, TCR-CD3 inh)
C=CCNC(=S)Nc1ccc2nsnc2c1	none
O=C1c2cccc3cccc(c23)C(=O)C1(O)O	PRMT1 FP inh 54.3
Oc1[nH]c2ccccc2c1N=Nc1ccccc1Cl	none
Cc1ccc(C(=O)Nc2nc3ccccc3c(=O)s2)cc1	PRMT1 FP inh 59
CC[n+]1ccc(C)c2cc(S(=O)C(F)(F)F)ccc21 (stereo not given)	HTRA1 inhibitor 41.6 (no result: PRMT1 FP inh, TCR-CD3 inh, mABHD4 FP, SIAE primary)
O=C1c2c([N+](=O)[O-])cc([N+](=O)[O-])cc2S(=O)N1Cc1ccccc1 (stereo not given)	PRMT1 FP inh 21.4
CCOC(=O)C1=C(C)N(c2ccccc2)C(=O)/C1=C\c1ccc(O)c(OC)c1	PRMT1 FP inh 42
Cc1ccc(S(=O)(=O)CCSc2cccc(C(=O)Nc3ccccc3C(=O)O)c2)cc1	PRMT1 FP inh 77
Cc1ccc2cc(C(c3nnnn3C(C)(C)C)N3CCCCCC3)c(=O)[nH]c2c1 (stereo not given)	none (no result: PRMT1 FP inh, TCR-CD3 inh, mABHD4 FP, SIAE primary)
CC(=O)Oc1cc2cccc(OC(C)=O)c(=O)c2c(OC(C)=O)c1OC(C)=O	HTRA1 inhibitor 70 (no result: PRMT1 FP inh, TCR-CD3 inh, mABHD4 FP, SIAE primary)
Cc1cc(O)ccc1C1(c2ccc(O)cc2C)OC(=O)c2ccccc21	none
O=c1[nH]c(=O)c2[nH]c(=S)[nH]c2[nH]1	PRMT1 FP inh 80.4
Cc1cnc(NC(=O)CSc2nnc(COc3ccccc3)o2)s1	PRMT1 FP inh 24.2
O=C(NCCc1ccccc1)OCc1cn(Cc2ccc(F)c(F)c2)nn1	none (no result: HTRA1 inhibitor, TCR-CD3 inh)
COc1ccc(S[C@]2(C(=O)NCCCN(C)C)CC(=O)N[C@@H]2c2ccc(OC)cc2)cc1	none (no result: HTRA1 inhibitor, TCR-CD3 inh)
CCOC(=O)[C@@]12CN(C(=O)OC(C)(C)C)CC=C1N(Cc1ccc(OC)cc1)C(=O)[C@H]2CC(=O)N1CCN(C(=O)C2CC2)CC1	none (no result: HTRA1 inhibitor, TCR-CD3 inh)
CSc1ccc(C=Nn2c(-c3cc(C)[nH]n3)n[nH]c2=S)cc1	none (no result: HTRA1 inhibitor, TCR-CD3 inh)
COc1ccc(C(=O)OCCCN(C)C2CN(Cc3cn(Cc4ccccc4Cl)nn3)S(=O)(=O)C2)cc1OC (stereo not given)	none (no result: HTRA1 inhibitor, TCR-CD3 inh)
COc1ccc(-c2nc3ccccc3c(=O)n2NC(=S)N(C)C)cc1	PRMT1 FP inh 24
CCCC(=O)N(c1ccc2oc(=O)sc2c1)S(=O)(=O)c1ccccc1	PRMT1 FP inh 49.8
CCOC(=O)c1sc2ccc(S(=O)(=O)N3CC(C)CC(C)C3)cc2c1N (stereo not given)	PRMT1 FP inh 21
CC(C)N1CCc2c(-c3nc4ccccc4s3)csc2C1	none (no result: HTRA1 inhibitor, TCR-CD3 inh)
O=C(OC1CC2CCC(C1)[N+]21CCCC1)C(O)(c1ccccc1)c1ccccc1 (stereo not given)	none (no result: HTRA1 inhibitor, TCR-CD3 inh)
O=c1c(O)c(-c2ccc(O)cc2)oc2cc(O)cc(O)c12	SIAE primary 20.6
COc1ccc2nc(N(CCN(C)C)C(=O)c3ccc4ncsc4c3)sc2c1	none
CCOC(=O)C1=C(COC(=O)/C=C/c2ccc(C)o2)NC(=O)NC1C (stereo not given)	PRMT1 FP inh 23
CC(C)C[C@H]1COc2cccc(F)c2S(=O)(=O)N1Cc1cn(Cc2ccc(Cl)cc2)nn1	none (no result: HTRA1 inhibitor, TCR-CD3 inh)
O=c1[nH]c2cc3c(cc2cc1C(c1nnnn1C1CCCCC1)N1CCSCC1)OCCO3 (stereo not given)	PRMT1 FP inh 22
CN(Cc1ccc2c(c1)CCCN2C)C(=O)[C@@H](Cc1ccccc1)NC(=O)[C@H]1O[C@@H](n2ccc(=O)[nH]c2=O)[C@H](O)[C@@H]1O	none (no result: HTRA1 inhibitor)
CCCCOC(=O)CCN1C(=O)/C(=C/c2ccccc2)SC1=S	none (no result: HTRA1 inhibitor, TCR-CD3 inh)
O=C(Nc1cccc(F)c1)/C(=C\c1ccco1)NC(=O)c1cccs1	PRMT1 FP inh 23.3
C=CCN(CC=C)C(=S)Nc1ccc2nsnc2c1	PRMT1 FP inh 28.1
